Measurements as given in ChEMBL document CHEMBL3351593, “Potent nonimmunosuppressive cyclophilin inhibitors with improved pharmaceutical properties and decreased transporter inhibition” (J Med Chem, 2014).

Tests used:
[1] = target: Peptidyl-prolyl cis-trans isomerase A (Homo sapiens, UniProt P62937); experiment: Binding affinity to human cyclophilin A by surface plasmon resonance method
Hepatitis C virus [2] = experiment: Antiviral activity against HCV subtype 1b in human Huh7.5 cells expressing subgenomic HCV replicons and coexpressing luciferase reporter gene; format: functional, cell-based, Hepacivirus hominis; settings: genotype 1b, Huh-7
How it was run: (§1)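 Stable Huh7.5 lines carrying genotype 1a or 1b subgenomic replicons with luciferase reporter, made by RNA electroporation and G418 selection. Assay run in phenol red-free DMEM without G418, sixteen half-log compound dilutions, in triplicate. Luciferase signal read after 72 h relative to DMSO controls, giving EC50.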

[3] = target: T1, Solute carrier organic anion transporter family member 1B1 (Homo sapiens, UniProt Q9Y6L6); experiment: Inhibition of OATP1B1 (unknown origin) expressed in CHO cells using 8-fluorescein-cAMP substrate by fluorescent photometry; format: ADME, cell-based
T1 sequence (Q9Y6L6 whole entry): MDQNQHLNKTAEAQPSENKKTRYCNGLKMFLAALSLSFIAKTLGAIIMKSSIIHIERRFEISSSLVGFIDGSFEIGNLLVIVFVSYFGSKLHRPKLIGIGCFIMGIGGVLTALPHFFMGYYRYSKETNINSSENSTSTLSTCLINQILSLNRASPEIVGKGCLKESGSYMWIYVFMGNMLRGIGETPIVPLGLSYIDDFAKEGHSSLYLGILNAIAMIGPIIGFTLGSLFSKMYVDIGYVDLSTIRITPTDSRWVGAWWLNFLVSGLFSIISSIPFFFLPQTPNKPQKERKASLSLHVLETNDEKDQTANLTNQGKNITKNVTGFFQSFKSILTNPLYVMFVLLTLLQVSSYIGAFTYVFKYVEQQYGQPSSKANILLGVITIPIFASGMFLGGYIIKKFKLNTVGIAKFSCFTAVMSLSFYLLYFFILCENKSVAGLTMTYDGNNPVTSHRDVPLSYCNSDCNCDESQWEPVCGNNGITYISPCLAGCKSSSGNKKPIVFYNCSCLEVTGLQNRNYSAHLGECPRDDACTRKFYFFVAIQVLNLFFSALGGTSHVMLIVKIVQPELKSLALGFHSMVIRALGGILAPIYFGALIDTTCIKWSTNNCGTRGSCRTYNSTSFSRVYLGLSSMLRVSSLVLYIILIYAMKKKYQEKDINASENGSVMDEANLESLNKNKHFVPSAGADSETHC
How it was run: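 CHO-OATP1B1 cells and vector control cells cultured 2 days, then washed and equilibrated 15 min in HBSS + 10 mM HEPES. Exposed 10 min to 2.5 μM 8-fluorescein-cAMP with inhibitor at 0−30 μM (up to 1% DMSO). Cells washed and lysed, uptake measured by fluorescence, and IC50 taken from the concentration-response curve.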

Hepatitis C virus [4] = experiment: Antiviral activity against HCV subtype 1b in human Huh7.5 cells expressing subgenomic HCV replicons and coexpressing luciferase reporter gene in presence of 40% human serum; format: functional, cell-based, Hepacivirus hominis; settings: genotype 1b, Huh-7
How it was run: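 Genotype 1b luciferase replicon in Huh7.5 cells with 40% human serum added to the assay medium, in phenol red-free DMEM without G418. Sixteen half-log dilutions in triplicate. Luciferase read after 72 h relative to DMSO-treated cells, giving EC50.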

PBMC = experiment: Cytotoxicity against PHA-stimulated human PBMC by 5-bromo-2'-deoxyuridine incorporation assay; format: cell-based
How it was run: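 Fresh PBMCs from two human donors in X-VIVO 15 medium, stimulated with PHA. Seven concentrations taken from a half-log series. Incubated 60 h at 37 °C, 5% CO2, with BrdU added for the final 12 h. Incorporation read by anti-BrdU ELISA at 450 nm. Percent inhibition against PHA-stimulated untreated cells after background subtraction, four-parameter fit giving IC50.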

Hepatitis C virus [5] = experiment: Antiviral activity against HCV subtype 1a in human Huh7.5 cells expressing subgenomic HCV replicons and coexpressing luciferase reporter gene; format: functional, cell-based, Hepacivirus hominis; settings: Huh-7; how it was run: as §1
[6] = target: Peptidyl-prolyl cis-trans isomerase B (Homo sapiens, UniProt P23284); experiment: Binding affinity to human cyclophilin B by surface plasmon resonance method
How it was run: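 Biotinylated cyclophilin proteins examined by single-cycle kinetics SPR. Running buffer 10 mM HEPES pH 7.4, 150 mM NaCl, 0.05% P20, 3% DMSO, with inhibitor. Each concentration injected for 1 min at 50 μL/min, then 10 min dissociation. kon, koff and KD obtained from a 1:1 binding fit.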

[7] = target: Peptidyl-prolyl cis-trans isomerase F, mitochondrial (Homo sapiens, UniProt P30405); experiment: Binding affinity to human cyclophilin F by surface plasmon resonance method
How it was run: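 Surface plasmon resonance with biotinylated cyclophilin protein, single-cycle kinetics. Running buffer 10 mM HEPES pH 7.4, 150 mM NaCl, 0.05% P20, 3% DMSO, with inhibitor present. Compound injected at several concentrations, 1 min contact each at 50 μL/min, then 10 min final dissociation. kon, koff and KD obtained from a 1:1 binding model fit.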

[8] = Cytotoxicity against human MT4 cells by CDCF probe based assay; format: cell-based
Cytochrome P450 3A4 = Cytochrome P450 3A4 (Homo sapiens, UniProt P08684); experiment: Time dependent inhibition of CYP3A4 (unknown origin); format: ADME; settings: TDE = time-dependent effect
Cytochrome P450 3A4, sequence (P08684 whole entry): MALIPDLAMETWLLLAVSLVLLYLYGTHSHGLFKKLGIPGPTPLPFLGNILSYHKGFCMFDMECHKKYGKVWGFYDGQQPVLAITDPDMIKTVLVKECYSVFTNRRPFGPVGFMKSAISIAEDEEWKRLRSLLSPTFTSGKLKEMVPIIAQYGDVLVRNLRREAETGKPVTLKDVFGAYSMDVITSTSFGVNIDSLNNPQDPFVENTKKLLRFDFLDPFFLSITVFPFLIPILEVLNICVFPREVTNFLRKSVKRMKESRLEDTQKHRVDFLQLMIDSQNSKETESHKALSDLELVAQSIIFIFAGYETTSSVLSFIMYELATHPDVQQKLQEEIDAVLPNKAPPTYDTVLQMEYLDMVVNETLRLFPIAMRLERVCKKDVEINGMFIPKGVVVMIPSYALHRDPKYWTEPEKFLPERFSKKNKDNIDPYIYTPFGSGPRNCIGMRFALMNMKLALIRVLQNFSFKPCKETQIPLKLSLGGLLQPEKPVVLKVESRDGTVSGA

Peptidyl-prolyl cis-trans isomerase A, sequence (P62937 whole entry): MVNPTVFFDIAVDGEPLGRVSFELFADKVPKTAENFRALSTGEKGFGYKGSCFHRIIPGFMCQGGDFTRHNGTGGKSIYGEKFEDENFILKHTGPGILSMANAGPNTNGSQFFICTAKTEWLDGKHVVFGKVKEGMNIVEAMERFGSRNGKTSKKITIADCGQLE
Peptidyl-prolyl cis-trans isomerase B, sequence (P23284 whole entry): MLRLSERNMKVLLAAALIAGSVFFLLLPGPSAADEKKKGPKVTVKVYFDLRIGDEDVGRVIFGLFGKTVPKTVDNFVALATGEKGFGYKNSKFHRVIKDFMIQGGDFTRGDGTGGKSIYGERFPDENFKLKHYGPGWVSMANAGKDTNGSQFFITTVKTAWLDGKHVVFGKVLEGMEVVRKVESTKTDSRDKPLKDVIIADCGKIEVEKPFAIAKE
Peptidyl-prolyl cis-trans isomerase F, mitochondrial, sequence (P30405 whole entry): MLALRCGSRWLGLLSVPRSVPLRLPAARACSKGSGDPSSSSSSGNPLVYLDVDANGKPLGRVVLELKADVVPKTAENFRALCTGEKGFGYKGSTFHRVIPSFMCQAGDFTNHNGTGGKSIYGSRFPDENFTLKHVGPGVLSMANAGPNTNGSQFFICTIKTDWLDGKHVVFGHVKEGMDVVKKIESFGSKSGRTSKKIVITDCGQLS

C/C=C/C[C@@H](C)[C@@H](O)[C@H]1C(=O)N[C@@H](CC)C(=O)N(C)[C@H](C)C(=O)N(C)[C@@H]([C@H](C)CC#N)C(=O)N[C@@H](C(C)C)C(=O)N(C)[C@@H](CC(C)C)C(=O)N[C@@H](C)C(=O)N[C@H](C)C(=O)N(C)[C@@H](CC(C)C)C(=O)N(C)[C@@H](CC(C)C)C(=O)N(C)[C@@H](C(C)C)C(=O)N1C
Kd [1]: 1.3 nM | EC50 (Hepatitis C virus [2]): 28 nM | IC50 [3]: 1000 nM

C/C=C/C[C@@H](C)[C@@H](O)[C@H]1C(=O)N[C@@H](CC)C(=O)N(C)[C@H](C)C(=O)N(C)[C@@H]([C@H](C)CN(C)CCOC)C(=O)N[C@@H](C(C)C)C(=O)N(C)[C@@H](CC(C)C)C(=O)N[C@@H](C)C(=O)N[C@H](C)C(=O)N(C)[C@@H](CC(C)C)C(=O)N(C)[C@@H](CC(C)C)C(=O)N(C)[C@@H](C(C)C)C(=O)N1C
Kd [1]: 1.8 nM | EC50 (Hepatitis C virus [2]): 42 nM | IC50 [3]: 2000 nM

C/C=C/C[C@@H](C)[C@@H](O)[C@H]1C(=O)N[C@@H](CC)C(=O)N(C)[C@H](C)C(=O)N(C)[C@@H]([C@H](C)CN2CCOCC2)C(=O)N[C@@H](C(C)C)C(=O)N(C)[C@@H](CC(C)C)C(=O)N[C@@H](C)C(=O)N[C@H](C)C(=O)N(C)[C@@H](CC(C)C)C(=O)N(C)[C@@H](CC(C)C)C(=O)N(C)[C@@H](C(C)C)C(=O)N1C
Kd [1]: 3.1 nM | EC50 (Hepatitis C virus [2]): 33 nM | IC50 [3]: 4300 nM

C/C=C/C[C@@H](C)[C@@H](O)[C@H]1C(=O)N[C@@H](CC)C(=O)N(C)[C@H](C)C(=O)N(C)[C@@H]([C@H](C)CN2CCCOCC2)C(=O)N[C@@H](C(C)C)C(=O)N(C)[C@@H](CC(C)C)C(=O)N[C@@H](C)C(=O)N[C@H](C)C(=O)N(C)[C@@H](CC(C)C)C(=O)N(C)[C@@H](CC(C)C)C(=O)N(C)[C@@H](C(C)C)C(=O)N1C
Kd [1]: 1.9 nM | EC50 (Hepatitis C virus [2]): 37 nM | IC50 [3]: 1800 nM

C/C=C/C[C@@H](C)[C@@H](O)[C@H]1C(=O)N[C@@H](CC)C(=O)N(C)[C@H](C)C(=O)N(C)[C@@H]([C@H](C)COC)C(=O)N[C@@H](C(C)C)C(=O)N(C)[C@@H](CC(C)C)C(=O)N[C@@H](C)C(=O)N[C@H](C)C(=O)N(C)[C@@H](CC(C)C)C(=O)N(C)[C@@H](CC(C)C)C(=O)N(C)[C@@H](C(C)C)C(=O)N1C
Kd [1]: 1.7 nM | EC50 (Hepatitis C virus [2]): 36 nM | IC50 [3]: 2800 nM

C/C=C/C[C@@H](C)[C@@H](O)[C@H]1C(=O)N[C@@H](CC)C(=O)N(C)[C@H](C)C(=O)N(C)[C@@H]([C@H](C)CN2CC3CCC(C2)O3)C(=O)N[C@@H](C(C)C)C(=O)N(C)[C@@H](CC(C)C)C(=O)N[C@@H](C)C(=O)N[C@H](C)C(=O)N(C)[C@@H](CC(C)C)C(=O)N(C)[C@@H](CC(C)C)C(=O)N(C)[C@@H](C(C)C)C(=O)N1C
Kd [1]: 2.5 nM | EC50 (Hepatitis C virus [2]): 42 nM | IC50 [3]: 1800 nM

C/C=C/C[C@@H](C)[C@@H](O)[C@H]1C(=O)N[C@@H](CC)C(=O)N(C)CC(=O)N(C)[C@@H]([C@@H](C)CC)C(=O)N[C@@H](C(C)C)C(=O)N(C)[C@@H](CC(C)C)C(=O)N[C@@H](C)C(=O)N[C@H](C)C(=O)N(C)[C@@H](CC(C)C)C(=O)N(C)[C@@H](CC(C)C)C(=O)N(C)[C@@H](C(C)C)C(=O)N1C [NIM811]
EC50 (Hepatitis C virus [4]): 210 nM | Kd [1]: 7.5 nM | EC50 (Hepatitis C virus [2]): 97 nM | IC50 (PBMC): 2400 nM | EC50 (Hepatitis C virus [5]): 217 nM | Kd [6]: 7.4 nM | Kd [7]: 4.2 nM | CC50 [8]: 13000 nM

C/C=C/C[C@@H](C)[C@@H](O)[C@H]1C(=O)N[C@@H](CC)C(=O)N(C)[C@H](C)C(=O)N(C)[C@@H]([C@H](C)CCN2CCOCC2)C(=O)N[C@@H](C(C)C)C(=O)N(C)[C@@H](CC(C)C)C(=O)N[C@@H](C)C(=O)N[C@H](C)C(=O)N(C)[C@@H](CC(C)C)C(=O)N(C)[C@@H](CC(C)C)C(=O)N(C)[C@@H](C(C)C)C(=O)N1C
inhibition (INH) (Cytochrome P450 3A4): tde | Kd [1]: 1.1 nM | EC50 (Hepatitis C virus [2]): 29 nM

C/C=C/C[C@@H](C)[C@@H](O)[C@H]1C(=O)N[C@@H](CC)C(=O)N(C)[C@H](C)C(=O)N(C)[C@@H]([C@H](C)CN2CCC(C#N)CC2)C(=O)N[C@@H](C(C)C)C(=O)N(C)[C@@H](CC(C)C)C(=O)N[C@@H](C)C(=O)N[C@H](C)C(=O)N(C)[C@@H](CC(C)C)C(=O)N(C)[C@@H](CC(C)C)C(=O)N(C)[C@@H](C(C)C)C(=O)N1C
Kd [1]: 1.4 nM | EC50 (Hepatitis C virus [2]): 29 nM

C/C=C/C[C@@H](C)[C@@H](O)[C@H]1C(=O)N[C@@H](CC)C(=O)N(C)C(SCCN(C)C)C(=O)N(C)[C@@H](CC(C)(C)O)C(=O)N[C@@H](C(C)C)C(=O)N(C)[C@@H](CC(C)C)C(=O)N[C@@H](C)C(=O)N[C@H](C)C(=O)N(C)[C@@H](CC(C)C)C(=O)N(C)[C@@H](CC(C)C)C(=O)N(C)[C@@H](C(C)C)C(=O)N1C (single isomer, unassigned) [SCY 635]
EC50 (Hepatitis C virus [4]): 192 nM | EC50 (Hepatitis C virus [2]): 221 nM | IC50 (PBMC): 4700 nM | EC50 (Hepatitis C virus [5]): 263 nM | Kd [6]: 2.9 nM | Kd [7]: 3.1 nM

C/C=C/C[C@@H](C)[C@@H](O)[C@H]1C(=O)N[C@@H](CC)C(=O)N(C)[C@H](C)C(=O)N(C)[C@@H]([C@H](C)COCCN2CCOCC2)C(=O)N[C@@H](C(C)C)C(=O)N(C)[C@@H](CC(C)C)C(=O)N[C@@H](C)C(=O)N[C@H](C)C(=O)N(C)[C@@H](CC(C)C)C(=O)N(C)[C@@H](CC(C)C)C(=O)N(C)[C@@H](C(C)C)C(=O)N1C
Kd [1]: 1.1 nM | EC50 (Hepatitis C virus [2]): 36 nM | IC50 [3]: 6400 nM

C/C=C/C[C@@H](C)[C@@H](O)[C@H]1C(=O)N[C@@H](CC)C(=O)N(C)[C@H](C)C(=O)N(C)[C@@H]([C@H](C)CN2CCC(F)(F)C2)C(=O)N[C@@H](C(C)C)C(=O)N(C)[C@@H](CC(C)C)C(=O)N[C@@H](C)C(=O)N[C@H](C)C(=O)N(C)[C@@H](CC(C)C)C(=O)N(C)[C@@H](CC(C)C)C(=O)N(C)[C@@H](C(C)C)C(=O)N1C
Kd [1]: 4 nM | EC50 (Hepatitis C virus [2]): 44 nM
